{
  "source": "paper PMC4758401",
  "about": "(Diabetes, Obesity & Metabolism, 2015)",
  "type_in_all_cases": "in vivo, patients with type 1 diabetes",
  "key": {"[1]": {"assay": "Adverse events and hypoglycaemia", "outline": "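Four-way crossover in adults with type 1 diabetes, one visit per arm over 4 weeks. Before a 600-kcal breakfast, each arm received subcutaneous regular insulin at 30% below the usual rapid-analogue dose, plus a separate masked injection of test compound (6, 9 or 12 mcg/U insulin) or volume-matched placebo. Symptomatic hypoglycaemia was tracked for 24 h after dosing; adverse events were recorded on- and off-treatment.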"}, "plasma glucose": {"system": "plasma glucose"}, "glucagon": {"system": "glucagon", "details": "for Reduction of AUC0–3 h for glucagon: p < 0.05", "outline": "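Same crossover design: test compound at 6, 9 or 12 mcg/U insulin or volume-matched placebo, each injected separately alongside subcutaneous regular insulin (30% reduced dose) just before a standard 600-kcal breakfast. Plasma immunoreactive glucagon was measured by radioimmunoassay in samples taken at −15, −5, 15, 30, 45, 60, 90, 120, 150 and 180 min. Incremental AUC0–3 h from baseline was compared with placebo by a linear mixed-effects model (sequence, period, treatment, random patient), two-sided 0.05.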"}, "[2]": {"details": "all ratios (6, 9 or 12 mcg/unit insulin)"}},
  "note": "Where two headings read alike, the source gives them in different places.",
  "data": [
    {"smiles": "CC[C@H](C)[C@H](NC(=O)[C@@H]1CCCN1C(=O)CNC(=O)[C@H](Cc1ccccc1)NC(=O)[C@H](CC(N)=O)NC(=O)[C@H](CC(N)=O)NC(=O)[C@H](CO)NC(=O)[C@H](CO)NC(=O)[C@H](Cc1c[nH]cn1)NC(=O)[C@@H](NC(=O)[C@H](CC(C)C)NC(=O)[C@H](Cc1ccccc1)NC(=O)[C@H](CC(N)=O)NC(=O)[C@H](C)NC(=O)[C@H](CC(C)C)NC(=O)[C@H](CCCNC(=N)N)NC(=O)[C@H](CCC(N)=O)NC(=O)[C@@H](NC(=O)[C@H](C)NC(=O)[C@@H]1CSSC[C@H](NC(=O)[C@@H](N)CCCCN)C(=O)N[C@@H](CC(N)=O)C(=O)N[C@@H]([C@@H](C)O)C(=O)N[C@@H](C)C(=O)N[C@@H]([C@@H](C)O)C(=O)N1)[C@@H](C)O)C(C)C)C(=O)N[C@@H](CC(C)C)C(=O)N1CCC[C@H]1C(=O)N1CCC[C@H]1C(=O)N[C@H](C(=O)N[C@@H](CC(N)=O)C(=O)N[C@H](C(=O)NCC(=O)N[C@@H](CO)C(=O)N[C@@H](CC(N)=O)C(=O)N[C@H](C(=O)N[C@@H](Cc1ccc(O)cc1)C(N)=O)[C@@H](C)O)C(C)C)[C@@H](C)O", "note": "[pramlintide]", "values": [
      {"measurement": "Tolerability", "setting": "[1]; all ratios (6, 9, 12 mcg/U insulin), single meal-time injection", "value": "well tolerated"},
      {"measurement": "Symptomatic hypoglycaemia", "setting": "[1]; during the 24‐h period after pramlintide administration, all ratios", "value": "No symptomatic hypoglycaemia occurred"},
      {"measurement": "Nausea", "setting": "[1]; one patient, accompanying each pramlintide/insulin ratio, able to complete each test meal", "value": "mild nausea"},
      {"measurement": "Mild, asymptomatic hypoglycaemia between test meal days", "setting": "[1]; one patient, after pramlintide 12 mcg/U", "value": "hypoglycaemia 5 and 7 days after receiving pramlintide 12 mcg/U"},
      {"measurement": "Reduction of AUC0–3 h for glucose", "setting": "plasma glucose; 6 mcg/U ratio vs placebo/insulin, p < 0.001", "value": 60, "unit": "%"},
      {"measurement": "Glucose incremental AUC0–3 h, LS mean difference", "setting": "plasma glucose; 6 mcg–placebo, p <0.001", "value": -205.98, "unit": "mg·h/dL"},
      {"measurement": "Glucose incremental AUC0–3 h, LS mean difference", "setting": "plasma glucose; 6–9 mcg, p 0.890", "value": -6.04, "unit": "mg·h/dL"},
      {"measurement": "Glucose incremental AUC0–3 h, LS mean difference", "setting": "plasma glucose; 6–12 mcg, p 0.343", "value": 40.63, "unit": "mg·h/dL"},
      {"measurement": "Glucose incremental AUC0–3 h, LS mean difference", "setting": "plasma glucose; 9 mcg–placebo, p <0.001", "value": -199.93, "unit": "mg·h/dL"},
      {"measurement": "Glucose incremental AUC0–3 h, LS mean difference", "setting": "plasma glucose; 9–12 mcg, p 0.280", "value": 46.67, "unit": "mg·h/dL"},
      {"measurement": "Glucose incremental AUC0–3 h, LS mean difference", "setting": "plasma glucose; 12 mcg–placebo, p <0.001", "value": -246.60, "unit": "mg·h/dL"},
      {"measurement": "Reduction of 0–3‐h glucose increments", "setting": "plasma glucose; [2]", "value": "> 50", "unit": "%"},
      {"measurement": "Reduction of AUC0–3 h for glucagon", "setting": "glucagon; 6 mcg/U ratio vs placebo/insulin", "value": 57, "unit": "%"},
      {"measurement": "Glucagon incremental AUC0–3 h, LS mean difference", "setting": "glucagon; 6 mcg–placebo, p 0.041", "value": -14.23, "unit": "pg·h/mL"},
      {"measurement": "Glucagon incremental AUC0–3 h, LS mean difference", "setting": "glucagon; 6–9 mcg, p 0.934", "value": 0.57, "unit": "pg·h/mL"},
      {"measurement": "Glucagon incremental AUC0–3 h, LS mean difference", "setting": "glucagon; 6–12 mcg, p 0.945", "value": -0.47, "unit": "pg·h/mL"},
      {"measurement": "Reduction of AUC0–3 h for glucagon", "setting": "glucagon; 9 mcg/U ratio vs placebo/insulin", "value": 59, "unit": "%"},
      {"measurement": "Glucagon incremental AUC0–3 h, LS mean difference", "setting": "glucagon; 9 mcg–placebo, p 0.034", "value": -14.80, "unit": "pg·h/mL"},
      {"measurement": "Glucagon incremental AUC0–3 h, LS mean difference", "setting": "glucagon; 9–12 mcg, p 0.879", "value": -1.05, "unit": "pg·h/mL"},
      {"measurement": "Reduction of AUC0–3 h for glucagon", "setting": "glucagon; 12 mcg/U ratio vs placebo/insulin", "value": 55, "unit": "%"},
      {"measurement": "Glucagon incremental AUC0–3 h, LS mean difference", "setting": "glucagon; 12 mcg–placebo, p 0.046", "value": -13.75, "unit": "pg·h/mL"},
      {"measurement": "Reduction of 0–3‐h glucagon increments", "setting": "glucagon; [2]", "value": "> 50", "unit": "%"}
    ]}
  ]
}
